Experiment [1] is described as follows: Inhibition of Cochliobolus lunatus CYP53A15 expressed in Escherichia coli. Set-up: species or system Curvularia lunata. Summed up: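 His-tagged CYP53A15 from E. coli C43(DE3), Ni-NTA purified, reconstituted with rabbit liver NADPH-P450 reductase and DLPC in pH 7.4 phosphate. Reaction started with 1 mM NADPH and benzoate. para-Hydroxybenzoate formation quantified by HPLC of quenched reactions over time. Enzyme at 5 µM, inhibitors at 300 and 600 µM. Kinetic constants from simultaneous progress-curve analysis.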

The subject of experiment [2] is Curvularia lunata. As to the kind of experiment: Antifungal activity against Cochliobolus lunatus at 5 mM assessed as initial growth inhibition time. The format is functional. Summed up: (§1)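 C. lunatus m118 on agar plates in triplicate, each inhibitor at 5 mM alone or at 5 mM combined with 0.1 mM benzoic acid. Plates centrally inoculated with 7 mm mycelial disks taken from a 48 h solid culture. Radial growth rate (mm/h) from colony diameter over time. Initial growth inhibition time (h) is the time-axis intercept of the linear growth phase extrapolated to 7 mm diameter.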

Experiment [3] relates to Curvularia lunata. As to the kind of experiment: Antifungal activity against Cochliobolus lunatus at 5 mM assessed as radial growth rate. The format is functional. The procedure, abridged:
as §1

Experiment [4] concerns Curvularia lunata. Briefly: Antifungal activity against Cochliobolus lunatus delta bph at 5 mM assessed as initial growth inhibition time. The format is functional. Summed up:
(§2)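 Δbph deletion strain of C. lunatus (bph gene replaced by hph, hygromycin-selected) on agar with 5 mM test compound, in triplicate. Plates centrally inoculated with 7 mm mycelial disks from a 48 h culture. Radial growth rate (mm/h) measured; initial growth inhibition time (h) taken as the intercept of the extrapolated linear growth phase at 7 mm.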

In experiment [5] the test system is Curvularia lunata. As to the kind of experiment: Antifungal activity against Cochliobolus lunatus delta bph at 5 mM assessed as radial growth rate. The format is functional. Summed up: as §2
For experiment [6], the system named is Curvularia lunata. As to the kind of experiment: Antifungal activity against Cochliobolus lunatus at 0.1 mM assessed as initial growth inhibition time. The format is functional. Summed up:
as §1

For experiment [7], the system named is Curvularia lunata. Briefly: Antifungal activity against Cochliobolus lunatus at 0.1 mM assessed as radial growth rate. Type of experiment: functional. Summed up: as §1
For experiment [8], the system named is Curvularia lunata. As to the kind of experiment: Antifungal activity against Cochliobolus lunatus. Type of experiment: functional. The procedure, abridged:
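C. lunatus m118 (wild type). MIC, the lowest concentration preventing visible growth after overnight incubation, determined by the Radford method.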

Our source for the Ki, Activity and MIC values is ChEMBL document CHEMBL1150428, “CYP53A15 of Cochliobolus lunatus, a target for natural antifungal compounds” (J Med Chem, 2008).

In brackets after ≈: the same amount, converted by molar mass. Where only a bound is given, the exact number is not on record here.

`Cc1ccc(C(C)C)c(O)c1` [THYMOL]: in experiment [1], the inhibitory constant (Ki) (in general, the equilibrium dissociation constant of an inhibitor or competing ligand from its target) worked out at 8.2 µM.
As for `COc1cc(C=O)ccc1O` [VANILLIN], the results for the Activity in the experiment with Curvularia lunata [2] and with Curvularia lunata [3] were 12 h and 0.55 millimeter/hr, respectively. For the same compound, the Ki in experiment [1] is 29.7 µM.
Turning to `C/C=C\c1ccc(O)c(OC)c1` [ISOEUGENOL], the Activity was greater than 1800 h in the experiment on Curvularia lunata [4], 56 h with Curvularia lunata [2], 0.29 millimeter/hr with Curvularia lunata [3] and 0 millimeter/hr in the experiment with Curvularia lunata [5]. For the same compound, the Ki in experiment [1] came out at 14.2 µM.
With `O=C(O)c1ccccc1` [BENZOIC ACID], the Activity with Curvularia lunata [4] is greater than 1800 h; in the experiment on Curvularia lunata [2], 56 h; with Curvularia lunata [3] it was 0.22 millimeter/hr; in the experiment on Curvularia lunata [6], 12 h; in the experiment on Curvularia lunata [7] it was 0.55 millimeter/hr; in the experiment on Curvularia lunata [5], 0 millimeter/hr. Also, in the experiment with Curvularia lunata [8], it took 5 mM (≈ 611 µg/mL) to inhibit growth (MIC).
`C=CCc1ccc(O)c(OC)c1` [EUGENOL]: the Activity with Curvularia lunata [2] was found to be 20 h; in the experiment on Curvularia lunata [3], 0.57 millimeter/hr. The compound further gave a Ki in experiment [1] of 26.2 µM.
